Env fusion inh – blocks HIV Env-driven cell-cell fusion. inhibition, % at 12.3 µM. actives 1.1% (n = 360,000). HeLa-JRFL Env/CEM21 cell fusion, luciferase;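 active = mean replicate inhibition score of at least 50 and every replicate individually at or above 50; inconclusive = only one of the two criteria met; inactive = mean below 50 and not all replicates reaching 50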
rRNA inh HTS – inhibits bacterial ribosomal RNA function over humanized ribosomes. GFP signal change (wild-type ribosome), % (test concentration not listed). actives 1.6% (n = 350,000). E. coli WT GFP vs humanized-ribosome RFP mutants, fluorescence, 24 h; active compounds read low; DMSO median 0, no signal -100;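 active = significant combined selectivity score with lowered wild-type GFP, culture density cut under 30%, mutant RFP and density less affected; inactive = any of these conditions unmet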
S100A4 MyoIIA – inhibitors of human S100A4 binding to myosin IIA peptide | P26447 | S100A4/TAMRA-MyoIIA peptide fluorescence polarization | inhibition, % at 10.7 µM | actives 0.14% (n = 360,000) | AID 652163;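 active = mean inhibition of at least 70% across replicates, with every replicate also reaching that level; inconclusive = mean inhibition reaches 70% but some replicates fall short; inactive = mean inhibition below 70%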
Target sequence (P26447 whole entry, looked up): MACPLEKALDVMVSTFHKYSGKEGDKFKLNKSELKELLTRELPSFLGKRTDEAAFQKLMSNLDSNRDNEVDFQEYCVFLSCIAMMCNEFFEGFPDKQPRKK
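Material: S100A4 monomer protein / Buffer or medium: 50 mM HEPES pH 7.2, 10 mM CaCl2, 100 mM KCl / Times: 5 min incubation before reading / Benchmarks: neutral control DMSO, positive control TFP / Reagent: labelled myosin peptide probe, 5 nM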
miR-122 sensor – miR-122 inhibition in Huh7 cells | activation (reporter increase), % at 12.5 µM | actives 0.3% (n = 340,000) | Huh7 miR-122 Renilla luciferase sensor, 48 h; neutral wells = 0, positive control = 100 | AID 602342;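 active = mean replicate activation score at least 90 and every replicate individually at or above 90; inconclusive = only one of the two criteria met; inactive = neither criterion met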;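 also: higher luciferase means less miR-122 activity so hits act as miR-122 inhibitors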
Vif inh – blocks HIV Vif function | AID 602346 | actives 0.35% (n = 340,000) | HEK293T cells, Vif self-association by quenched fluorescence, imaging, 24 h | inhibition, % at 7.49 µM; in the data active = inhibition above about 50%, passing the limit was not always enough; inconclusive = no clear call, values can overlap the other calls; inactive = below about 31%
FN deposition inh – fibronectin deposition inhibition; AH1F fibroblasts, Alexa488-fibronectin deposition fluorescence, overnight; inhibition, % at 12.6 µM; actives 0.086% (n = 350,000); AID 743247;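 active = mean inhibition across replicates of 30% or more, regardless of how many single replicates reach that level; inconclusive = mean under 30% yet at least half of replicates reach 30%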
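Assay system: AH1F fibroblasts assembling fluorescent fibronectin matrix; Amount: 10000 AH1F cells per well; Buffer or medium: DMEM, 2% serum; Probe or stimulus: Alexa488-fibronectin, 24 nM final in well; Doses: single compound dose, delivered by pin transfer; Incubation: 1 h adhesion, overnight exposure; Measured by: fluorescence 485/525 nm; Read-out: fibronectin deposition inhibition.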
Numbers stand for hits; 0 = inactive; ? = inconclusive; - = not tested or not shown; [ ] = dose if it differs, or a comment. Sampled rows, rich in hits. Any-hit rate of the full collection: about 2.6%.

SMILES	Env fusion inh	rRNA inh HTS	S100A4 MyoIIA	miR-122 sensor	Vif inh	FN deposition inh
O=C(CCN1CCCCC1)NCC[C@@H]1CC[C@H](NC(=O)C2CCOCC2)[C@@H](CO)O1	0	0	0	-	-	0
Cc1ccc(S(=O)(=O)N2CCCOC2CNC(=O)C(=O)NCCN2CCOCC2)cc1 (stereo not given)	0	-	0	0	0	0
O=C(Nc1ccc(Cl)c(S(=O)(=O)N2CCOCC2)c1)c1ccc2c(c1)OCO2	0	-23	0	0	0	-
O=C(C[C@@H]1C=C[C@@H](NC(=O)Nc2ccc3c(c2)OCO3)[C@H](CO)O1)NCc1ccc(F)cc1	59[16.7 µM]	0	0	-	-	-
Cc1ccc(S(=O)(=O)N[C@@H](Cc2ccccc2)C(=O)N2CCC(C(=O)N[C@@H](CCC(N)=O)C(=O)O)CC2)cc1	0	0	0	-	59	0
C=CC[C@H](CC(=O)NCCO)C(=O)N[C@@H](COC(=O)[C@@H](CC=C)Cc1ccc(F)cc1)Cc1ccccc1	79	0	0	0	0	0
CCC(Sc1nc2ccsc2c(=O)n1-c1ccc(Cl)c(C)c1)C(=O)NCc1ccco1 (stereo not given)	65	-	-	0	0	0
COc1ccc(C(=O)Nc2ccc3oc(Cc4ccc(Cl)cc4)nc3c2)cc1OC	?	-14.5	0	0	0	0
Cc1ccc(C)c(C(=O)COC(=O)C(C)N2C(=O)C3C4CCC(C4)C3C2=O)c1 (stereo not given)	0	-29	0	0	0	0
CCOC(=O)C1CCCN(Cc2ccc(OC)cc2OC)C1 (stereo not given)	0	-	-	0	55	0
CCCCOC(=O)c1[nH]c2c(c1C)C(=O)CC(c1cc(OC)c(OC)c(OC)c1)C2 (stereo not given)	64	0	0	0	0	0
COc1ccc(S(=O)(=O)Nc2ccc3c(c2)C(=O)N([C@@H](C)CO)C[C@@H](C)[C@H](CN(C)C(=O)CCCN(C)C)OCCCC[C@@H](C)O3)cc1	0	0	0	0	-	-
O=C(NCCN1CCCCC1)[C@H]1[C@H](CO)[C@H]2Cn3c(cccc3=O)[C@@H]1N2C(=O)C1CCCCC1	-	0	0	0	-	-
COc1ccc(NS(=O)(=O)c2cccc(C(=O)NNC(=O)CNC(=O)c3ccc(C)cc3)c2)cc1	67.6	0	0	-	0	0
CCNC(=O)C[C@H]1CC[C@H]2[C@@H](COc3ccc(NC(=O)Nc4ccccc4F)cc3C(=O)N2C)O1	0	0	0	0	-	0
COC(=O)c1c(NC(=O)CN2CCN(c3ccccc3Cl)CC2)sc(C)c1C	0	-	-	-	0	34
CCOC(=O)N1CCC(=NNC(=O)c2cc3ccccc3cc2O)CC1	0	-	-	0	0	-
CCOC(=O)CC(=O)CSc1nc2ccc(C)cc2cc1C#N	-	0	0	0	83	-
CO[C@@H]1CN(C)C(=O)c2ccc(NC(C)=O)cc2OC[C@H](C)N(C(=O)CN2CCOCC2)C[C@@H]1C	-	0	-	0	-	0
O=C(NCC[C@H]1CC[C@@H](NC(=O)C2CCC2)[C@@H](CO)O1)c1cnccn1	0	0	0	-	-	-
CCc1nc2ccccc2c(=O)n1NC(=O)c1c(O)c2ccccc2n(CC)c1=O	0	-29.7	0	-	0	0
O=C(Nc1cccc(Cl)c1)c1ccc(S(=O)(=O)NCC2CCCO2)cc1 (stereo not given)	0	-21.4	0	0	0	0
CSCC[C@H](NC(=O)N1CCn2c1nc1ccccc12)C(=O)N1CCCCC1	0	-17	0	0	0	0
COCCCNC(=O)CSc1c2c(nc3ccc(Cl)cc13)CCCC2	0	-23.1	0	-	0	0
O=C(Nc1ccc(O)c(-c2nc3ccccc3o2)c1)C1(c2ccc([N+](=O)[O-])cc2)CCCC1	55.1	-	-	0	0	0
SMILES	Env fusion inh	rRNA inh HTS	S100A4 MyoIIA	miR-122 sensor	Vif inh	FN deposition inh
CC(C)=CCOc1ccc2ccc(=O)oc2c1	-	0	0	0	0	-
O=C(C[C@H]1C=C[C@@H](NC(=O)Nc2ccccc2F)[C@H](CO)O1)NCc1ccc(-c2ccccc2)cc1	57[16.7 µM]	0	0	0	-	0
Fc1cccc(-c2cc3nc4c(c(N5CCC6(CC5)OCCO6)n3n2)CCCC4)c1	-	-	-	0	0	-
Cc1noc(C)c1S(=O)(=O)N(C)C[C@@H]1OCCCC[C@@H](C)Oc2ccc(NC(=O)Cc3ccccc3)cc2C(=O)N([C@H](C)CO)C[C@@H]1C	0	0	0	0	-	-
O=C([C@H]1[C@H](CO)[C@H]2Cn3c(cccc3=O)[C@@H]1N2C(=O)CC1CC1)N1CCCCC1	-	0	0	-	-	-
COc1ccc(-c2nc3c4ccccc4ccn3c2CN2CCOCC2)cc1OC	0	0	0	0	0	0
Cc1c(CCOC(=O)c2ccccc2)sc[n+]1Cc1ccccc1	0	0	0	0	0	0
CS(=O)(=O)N(Cc1ccc(Cl)cc1)c1ccc(C(=O)NCCSc2ccccn2)cc1	85	-	-	0	0	0
CCOc1cc(C(=S)N2CCOCC2)ccc1OC	0	-	-	0	66	0
COC(=O)c1ccc2c(=O)n(CC3CCCO3)c(SCC(=O)Nc3ccccc3OC)nc2c1 (stereo not given)	0	-	-	190	0	0
C[C@@H]1CN([C@H](C)CO)C(=O)CCCn2nncc2CO[C@@H]1CN(C)Cc1ccc(C(=O)O)cc1	-	0	0	-	-	0
COc1ccc(OC)c(N(CC(=O)N2CCC(C)CC2)S(=O)(=O)c2ccccc2)c1	0	-	-	232	0	0
CCOc1ccc(Cl)cc1S(=O)(=O)N1CCN(c2ccc(C)c(C)c2)CC1	0	0	0	0	0	-
COC(=O)[C@@]1(C)[C@H]2C(=O)N(Cc3ccccc3)C(=O)[C@H]2[C@H]2CN=C(SCc3ccc(C)cc3)N21	65.1	0	0	0	0	0
C[C@H](CO)N1C[C@H](C)[C@H](CN(C)C(=O)Nc2cccc3ccccc23)OCCCC[C@H](C)Oc2ccc(NC(=O)C3CCCCC3)cc2C1=O	0	0	0	0	-	-
O=C(CCN1CCOCC1)Nc1ccc(Cl)cc1	0	0	0	0	74	0
COc1ccc(CNC(=O)c2ccc(Cl)c(NC3=NC4CS(=O)(=O)CC4S3)c2)cc1 (stereo not given)	0	0	0	-	0	0
CC(C)CC#Cc1ccc([C@@H]2[C@H]3CN(S(C)(=O)=O)CC(=O)N3[C@H]2CO)cc1	-	0	-	-	-	-
CC(C)C#Cc1ccc([C@@H]2[C@H](CO)N3C(=O)CN(C(=O)Cc4cccnc4)C[C@@H]23)cc1	-	0	-	-	-	-
COc1ccc(S(=O)(=O)Nc2ccc3c(c2)C(=O)N([C@@H](C)CO)C[C@H](C)[C@@H](CN(C)Cc2ccc(Oc4ccccc4)cc2)O3)cc1	63.2[16.7 µM]	0	0	0	-	-
Nc1nc(Nc2ccc(Cl)cc2)nc(NCc2ccco2)c1[N+](=O)[O-]	58.8	0	0	0	0	0
CC1C(=O)Nc2ccccc2N1C(=O)c1ccc(Cl)c(Cl)c1 (stereo not given)	0	-26.8	0	0	0	0

Source: PubChem (Broad Institute)
